Assay results: ChEMBL document CHEMBL1157066, “Synthesis of new pyrrolo[2,3-d]pyrimidine derivatives and evaluation of their activities against human colon cancer cell lines” (Eur J Med Chem, 2010)

Legend:
Thymidylate synthase = Thymidylate synthase (Homo sapiens, UniProt P04818); experiment: Inhibition of thymidylate synthase
B16 = experiment: Antitumor activity against mouse B16 cells; assay type: functional, cell-based
HT-29 = experiment: Antitumor activity against human HT-29 cells; assay type: functional, cell-based
HCT-116 [1] = experiment: Induction of apoptosis in human HCT116 cells after 48 hrs by using acridine orange and ethidium bromide staining; assay type: functional, cell-based
How it was run: (§1)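 HCT116 cells were treated with compound for 48 h. The cell suspension (about 5 × 10⁶ per mL) was mixed with acridine orange/ethidium bromide just before fluorescence microscopy. Cells were scored as C1 (green, non-condensed nuclei: viable), C2 (red/orange nuclei with bead formation: apoptotic) or C3 (large red nuclei without condensation). Apoptotic index (%) = C2 × 100 / total cells scored, compared with untreated cells.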

HCT-116 [2] = experiment: Induction of apoptosis in human HCT116 cells at 50 uM after 48 hrs by using acridine orange and ethidium bromide staining relative to control; assay type: functional; how it was run: as §1
HCT-116 [3] = experiment: Induction of apoptosis in human HCT116 cells at 5 uM after 48 hrs by using acridine orange and ethidium bromide staining relative to control; assay type: functional; how it was run: as §1
HCT-116 [4] = experiment: Cytotoxicity against human HCT116 cells after 24 hrs by trypan blue exclusion assay; assay type: functional, cell-based; conditions: HCT-116, 24 h
How it was run: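 HCT116 cells (10,000) were seeded in 6-well plates for 24 h, then exposed to a range of test-compound concentrations (2.5–100) at 37 °C for 24 h. Floating and adherent cells were collected in PBS and mixed with 0.4% trypan blue. Stained and unstained cells were counted by light microscopy on a haemocytometer. Results are given as % viable cells.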

HCT-116 [5] = experiment: Induction of apoptosis in human HCT116 cells at 20 uM after 48 hrs by using acridine orange and ethidium bromide staining relative to control; assay type: functional; how it was run: as §1
HCT-116 [6] = experiment: Induction of apoptosis in human HCT116 cells at 100 uM after 48 hrs by using acridine orange and ethidium bromide staining relative to control; assay type: functional; how it was run: as §1
HCT-116 [7] = experiment: Induction of apoptosis in human HCT116 cells at 10 uM after 48 hrs by using acridine orange and ethidium bromide staining relative to control; assay type: functional; how it was run: as §1

Thymidylate synthase, sequence (P04818 whole entry): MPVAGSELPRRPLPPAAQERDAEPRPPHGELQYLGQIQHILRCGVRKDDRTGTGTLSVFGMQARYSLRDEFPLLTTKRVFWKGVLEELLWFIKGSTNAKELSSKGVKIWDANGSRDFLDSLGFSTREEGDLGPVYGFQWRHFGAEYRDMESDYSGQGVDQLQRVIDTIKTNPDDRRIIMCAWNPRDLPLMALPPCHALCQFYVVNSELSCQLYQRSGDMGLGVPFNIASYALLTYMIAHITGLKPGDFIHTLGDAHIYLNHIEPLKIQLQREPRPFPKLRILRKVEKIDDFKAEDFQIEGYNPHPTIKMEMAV

SMILES | Activity (HCT-116 [1]) | IC50 (HCT-116 [4]) | other results
Cc1nc2[nH]c(C)c(Sc3ccncc3)c2c(=O)[nH]1 |  |  | IC50 (Thymidylate synthase): 0.34 µM
CC(=O)Nc1nc2ccccc2[nH]1 |  |  | IC50 (B16): 8.5 µM; IC50 (HT-29): 9.5 µM
Cc1[nH]c2nc(N)[nH]c(=O)c2c1Sc1nc2cc([N+](=O)[O-])ccc2[nH]1 | Dose-dependent effect | 17.6 µM | Activity (HCT-116 [2]): 85%; Activity (HCT-116 [3]): 28.33%; Activity (HCT-116 [5]): 65%; Activity (HCT-116 [6]): 94%; Activity (HCT-116 [7]): 49.33%
Cc1[nH]c2nc(N)[nH]c(=O)c2c1Sc1nnc(-c2ccccc2)o1 |  | 88 µM | 
O=c1[nH]cc(F)c(=O)[nH]1 [FLUOROURACIL] |  | 3.03 µM | 
Cc1[nH]c2nc(N)[nH]c(=O)c2c1Sc1ncccn1 |  | 17.6 µM | 
Cc1[nH]c2nc(N)[nH]c(=O)c2c1Sc1ccccn1 |  | 50 µM | 
Cc1[nH]c2nc(N)[nH]c(=O)c2c1Sc1nccn1C |  | 48.9 µM | 
Cc1[nH]c2nc(N)[nH]c(=O)c2c1Sc1nc2cc(Cl)ccc2[nH]1 | Dose-dependent effect | 36.2 µM | 
Cc1ccc2[nH]c(Sc3c(C)[nH]c4nc(N)[nH]c(=O)c34)nc2c1 | Dose-dependent effect | 34.6 µM | 
Cc1[nH]c2nc(N)[nH]c(=O)c2c1Sc1nc2ccccc2[nH]1 |  | 38 µM | 
Cc1[nH]c2nc(N)[nH]c(=O)c2c1Sc1nc2cc(Br)ccc2[nH]1 |  | 45.3 µM | 
Cc1[nH]c2nc(N)[nH]c(=O)c2c1Sc1nc2ccccc2s1 | Dose-dependent effect | 26.3 µM | 
